The values that follow come from PMC2213236 (The Journal of Experimental Medicine, 2005).

One data set relates to murine T cells. The note with it: first 14 amino acids of the A-chain of bovine insulin; cited from earlier work.
In the next data set the test system is human T cells. The note with it: first 14 amino acids of the A-chain of bovine insulin; cited from earlier work.
Data set [1] has as its system human CD4^+ T cell clones to proinsulin. Format: cell-based. The note with it: for stimulation of clones by insulin and proinsulin: titrated from 1 μM to 0.1 nM, mean of triplicates ± SEM. A digest of the protocol: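 Clones were cultured in triplicate in IMDM with 5% pooled human serum and irradiated APCs (autologous or HLA-matched PBMCs at 20 Gy, or EBV B-cell lines at 50 Gy). Insulin or proinsulin was used at 10 μg/ml, with anti-HLA DR mAb at 5 μg/ml where indicated. RP-HPLC fractions were tested at 1/400. After 2 d, 3H-thymidine (0.5 μCi/well, 18 h) was added; β-scintillation; mean ± SEM of triplicates.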

Data set [2] in a line: Formation and reduction of the vicinal disulfide bond. Conditions: MS, unpublished data. The class given is physicochemical.
The next data set deals with HLA DRB1*0404. The experiment in a line: HLA DR binding. Also on record: species or system human. Conditions: compared with the serine-substituted homologue.
In data set [3] the test system is proinsulin-specific CD4^+ T cell clones from two healthy HLA DR4^+ donors. The experiment in a line: Proliferation of proinsulin-specific CD4+ T cell clones from healthy donors. Format: cell-based, human. Conditions: 13 clones from two healthy HLA DR4^+ donors (6 and 7 clones); unpublished data.

For the substance GIVEQCCASVCSLY, the “recognition by T cells after immunization” value in the data set on murine T cells and in the data set on human T cells was “recognized” in each case.

KRGIVDQCCTSICSL: the “potency relative to the human homologue (fold less potent)” value in data set [1] (mouse vs human insulin A1-13, 50—0.05 μM peptide) is recorded as ~10 -fold less potent.

Take KRGIVEQC-CTSISSL (disulfide): the “effect of dithiothreitol on the vicinal disulfide bond” value in data set [2] (dithiothreitol treatment, mass increased by 2 Dltons) is “reduced the vicinal disulfide bond”. For the same substance, the “effect of the vicinal disulfide bond on binding to HLA DR4” value in the data set on HLA DRB1*0404 is “did not alter binding to HLA DR4”.

On to KRGIVEQCCTSICSL [KR-A1-13], for which the “clones proliferating in response to peptide” value in data set [3] is given as “none”.

“S-6: serine substituted for the cysteine at A6”: in data set [1] (S-6 peptide in similar experiments, unpublished data), the “proliferation of T cell clones to RP-HPLC fractions” value is “No fractions stimulated proliferation”.

In the case of “S-11: analogue peptide with serine substituted for cysteine at position A11 (KRGIVEQSSTSISSL)”, in data set [1] (S-11 peptide (1 μM) treated with the disulfide-reducing agent TCEP), the “effect of TCEP reduction on ability to stimulate the clones” value is reported as “abolished the ability of S-11 to stimulate the clones”. For the same substance, in data set [2] (S-11 peptide in culture medium), the “formation of the vicinal disulfide bond” value was “within minutes”.

Take “insulin: clinical grade recombinant insulin”: the “HLA DR dependence of the response to insulin” value in data set [1] (clinical grade recombinant insulin 10 μg/ml, anti-HLA DR mAb 5 μg/ml) is listed as “HLA DR dependent”. In addition, the “stimulation of clones by insulin and proinsulin” value in data set [1] is “stimulated the clones equally”.

As to “proinsulin: Recombinant human proinsulin produced in-house, shown to be folded correctly and free of endotoxin”, the “stimulation of clones by insulin and proinsulin” value in data set [1] is “stimulated the clones equally”.
